Reference: ChEMBL document CHEMBL1138651, “Synthesis of small molecule CDC25 phosphatases inhibitors” (Bioorg Med Chem Lett, 2004)

What follows are compounds tested against T1, M-phase inducer phosphatase 3 (Homo sapiens, UniProt P30307) (assay: Inhibitory concentration for human cell division cycle 25 degree C phosphatase).
T1 sequence (P30307 whole entry): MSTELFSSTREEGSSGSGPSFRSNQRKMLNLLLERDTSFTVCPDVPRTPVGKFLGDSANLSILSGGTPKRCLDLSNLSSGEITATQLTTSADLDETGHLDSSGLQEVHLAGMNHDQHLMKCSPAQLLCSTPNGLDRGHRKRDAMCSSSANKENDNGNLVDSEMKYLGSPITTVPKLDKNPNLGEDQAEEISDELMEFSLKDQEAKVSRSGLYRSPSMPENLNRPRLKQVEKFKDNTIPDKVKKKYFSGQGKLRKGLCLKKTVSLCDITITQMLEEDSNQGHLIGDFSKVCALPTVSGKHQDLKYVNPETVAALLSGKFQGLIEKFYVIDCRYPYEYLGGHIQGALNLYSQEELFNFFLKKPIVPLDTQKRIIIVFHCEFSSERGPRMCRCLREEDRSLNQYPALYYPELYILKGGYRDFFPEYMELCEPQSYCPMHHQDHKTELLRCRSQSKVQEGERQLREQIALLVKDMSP
Method in brief: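 Recombinant human CDC25C expressed as an MBP fusion, assayed with 3-O-methylfluorescein phosphate (OMFP) as substrate. Dose-response used to derive IC50, with menadione as positive control. Values are the mean ± SEM of at least two independent experiments. Compounds with IC50 > 80 µM were scored not active.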

Row | SMILES | IC50 [µM]
1 | CN(CCc1ccc([N+](=O)[O-])cc1)Cc1cc(N(C)C)ccc1O | 5.6
2 | COc1cc(N(C)C)cc(CNCCc2ccc([N+](=O)[O-])cc2)c1O | 4
3 | CC1=CC(=O)c2ccccc2C1=O [MENADIONE] | 18.8
4 | CN(C)c1ccc(O)c(CNCCc2ccc([N+](=O)[O-])cc2)c1 | 3.9
5 | COc1cc(CN(C)CCc2ccc([N+](=O)[O-])cc2)cc(N(C)C)c1O | 20.7

What follows are compounds tested against T1, M-phase inducer phosphatase 3 (assay: Inhibitory concentration for human cell division cycle 25 degree C phosphatase; […]).

Row | SMILES | IC50 [µM]
6 | CN(CCc1ccc([N+](=O)[O-])cc1)Cc1ccc(N(C)C)cc1 | > 80
7 | COc1cc(N(C)C)ccc1CN(C)CCc1ccc([N+](=O)[O-])cc1 | > 80
8 | CN(CCc1ccc([N+](=O)[O-])cc1)Cc1ccccc1O | > 80
9 | CN(CCc1ccc([N+](=O)[O-])cc1)Cc1ccccc1 | > 80
10 | COc1cccc(CN(C)CCc2ccc([N+](=O)[O-])cc2)c1OC | > 80
11 | COc1cccc(CN(C)CCc2ccc([N+](=O)[O-])cc2)c1 | > 80
12 | CN(CCc1ccc([N+](=O)[O-])cc1)Cc1cc([N+](=O)[O-])ccc1O | > 80
13 | CN(CCc1ccc([N+](=O)[O-])cc1)Cc1cccc(N(C)C)c1 | > 80
14 | COc1ccc(OC)c(CN(C)CCc2ccc([N+](=O)[O-])cc2)c1 | > 80
15 | COc1cccc(CN(C)CCc2ccc([N+](=O)[O-])cc2)c1O | > 80
